ChEMBL document CHEMBL3045677, “Sulfonamide-1,2,4-thiadiazole derivatives as antifungal and antibacterial agents: synthesis, biological evaluation, lipophilicity, and conformational studies” (2010)
≈ marks a conversion by molar mass, not a printed value.

Experiments:
Bacillus cereus [1] = assay: Antibacterial activity against clinical isolate Bacillus cereus at […] degC measured after 72 hr by microdilution method; format: functional
Outline: (§1)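 Bactericidal endpoint: after the 24 h broth microdilution (1.0×10⁴ CFU per well, LB broth, […] °C), wells were serially subcultured into plates of fresh broth and incubated a further 72 h. MBC was the lowest concentration with no visible growth, taken as 99.5% killing of the original inoculum.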

Salmonella typhimurium [2] = assay: Antibacterial activity against Salmonella enterica subsp. enterica serovar Typhimurium ATCC 13311 at […] degC measured after 24 hr by microdilution method; format: functional; conditions: ATCC 13311, 24 h
Outline: (§2)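 Bacteria suspended in sterile saline at 1.0×10⁵ CFU/ml and added at 1.0×10⁴ CFU per well to LB broth with compound (1 mg/ml) in 96-well plates. Incubated 24 h at […] °C. MIC was the lowest concentration without visible growth under a binocular microscope. OD 655 nm was read against a blank and a positive control.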

Escherichia coli [3] = assay: Antibacterial activity against Escherichia coli ATCC 35210 at […] degC measured after 72 hr by microdilution method; format: functional; conditions: ATCC 35210, 72 h; outline: as §1
Aspergillus niger = assay: Antifungal activity against Aspergillus niger ATCC 6275 at 28 degC measured after 72 hr by microdilution method; format: functional; conditions: ATCC 6275, 72 h
Outline: (§3)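 Fungi were kept on malt agar at 4 °C. Spores were washed off with sterile 0.85% saline containing 0.1% Tween 80 and adjusted to about 1.0×10⁵ per well. Compounds were dissolved in DMSO (1 mg/ml stock) and serially diluted in malt broth with inoculum in 96-well plates, 72 h at 28 °C, for MIC. MFC came from subculture into fresh broth for a further 72 h at 28 °C.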

Bacillus cereus [4] = assay: Antibacterial activity against clinical isolate Bacillus cereus at […] degC measured after 24 hr by microdilution method; format: functional; outline: as §2
Aspergillus fumigatus = assay: Antifungal activity against plant isolate Aspergillus fumigatus at 28 degC measured after 72 hr by microdilution method; format: functional; outline: as §3
Micrococcus flavus [5] = assay: Antibacterial activity against Micrococcus flavus ATCC 10240 at […] degC measured after 72 hr by microdilution method; format: functional; conditions: ATCC 10240, 72 h; outline: as §1
Pseudomonas aeruginosa [6] = assay: Antibacterial activity against Pseudomonas aeruginosa ATCC 27853 at […] degC measured after 24 hr by microdilution method; format: functional; conditions: ATCC 27853, 24 h; outline: as §2
Proteus mirabilis [7] = assay: Antibacterial activity against Proteus mirabilis at […] degC measured after 72 hr by microdilution method; format: functional; outline: as §1
Staphylococcus aureus [8] = assay: Antibacterial activity against Staphylococcus aureus ATCC 6538 at […] degC measured after 24 hr by microdilution method; format: functional; conditions: ATCC 6538, 24 h; outline: as §2
Talaromyces funiculosus = assay: Antifungal activity against Talaromyces funiculosus ATCC 36839 at 28 degC measured after 72 hr by microdilution method; format: functional; conditions: ATCC 36839, 72 h; outline: as §3
Listeria monocytogenes [9] = assay: Antibacterial activity against Listeria monocytogenes NCTC 7973 at […] degC measured after 72 hr by microdilution method; format: functional; conditions: NCTC 7973, 72 h; outline: as §1
Listeria monocytogenes [10] = assay: Antibacterial activity against Listeria monocytogenes NCTC 7973 at […] degC measured after 24 hr by microdilution method; format: functional; conditions: NCTC 7973, 24 h; outline: as §2
Trichoderma viride = assay: Antifungal activity against Hypocrea rufa IAM 5061 at 28 degC measured after 72 hr by microdilution method; format: functional; conditions: IAM 5061, 72 h; outline: as §3
Salmonella typhimurium [11] = assay: Antibacterial activity against Salmonella enterica subsp. enterica serovar TyphimuriumATCC 13311 at […] degC measured after 72 hr by microdilution method; format: functional, Salmonella enterica subsp. enterica serovar Typhimurium; conditions: ATCC 13311, 72 h; outline: as §1
Proteus mirabilis [12] = assay: Antibacterial activity against Proteus mirabilis at […] degC measured after 24 hr by microdilution method; format: functional; outline: as §2
Escherichia coli [13] = assay: Antibacterial activity against Escherichia coli ATCC 35210 at […] degC measured after 24 hr by microdilution method; format: functional; conditions: ATCC 35210, 24 h; outline: as §2
Penicillium ochrochloron = assay: Antifungal activity against Penicillium ochrochloron ATCC 9112 at 28 degC measured after 72 hr by microdilution method; format: functional; conditions: ATCC 9112, 72 h; outline: as §3
Aspergillus flavus = assay: Antifungal activity against Aspergillus flavus ATCC 9643 at 28 degC measured after 72 hr by microdilution method; format: functional; conditions: ATCC 9643, 72 h; outline: as §3
Micrococcus flavus [14] = assay: Antibacterial activity against Micrococcus flavus ATCC 10240 at […] degC measured after 24 hr by microdilution method; format: functional; conditions: ATCC 10240, 24 h; outline: as §2
Aspergillus versicolor = assay: Antifungal activity against Aspergillus versicolor ATCC 11730 at 28 degC measured after 72 hr by microdilution method; format: functional; conditions: ATCC 11730, 72 h; outline: as §3
Pseudomonas aeruginosa [15] = assay: Antibacterial activity against Pseudomonas aeruginosa ATCC 27853 at […] degC measured after 72 hr by microdilution method; format: functional; conditions: ATCC 27853, 72 h; outline: as §1
Fulvia fulva = assay: Antifungal activity against Passalora fulva TK5318 at 28 degC measured after 72 hr by microdilution method; format: functional; conditions: TK5318, 72 h; outline: as §3
Staphylococcus aureus [16] = assay: Antibacterial activity against Staphylococcus aureus ATCC 6538 at […] degC measured after 72 hr by microdilution method; format: functional; conditions: ATCC 6538, 72 h; outline: as §1

| Structure (SMILES) | MBC (Bacillus cereus [1]) | MIC (Salmonella typhimurium [2]) | MBC (Escherichia coli [3]) | MFC (Aspergillus niger) | MIC (Aspergillus niger) | MIC (Bacillus cereus [4]) | MFC (Aspergillus fumigatus) | MIC (Aspergillus fumigatus) | MBC (Micrococcus flavus [5]) | MIC (Pseudomonas aeruginosa [6]) | MBC (Proteus mirabilis [7]) | MIC (Staphylococcus aureus [8]) | MFC (Talaromyces funiculosus) | MIC (Talaromyces funiculosus) | MBC (Listeria monocytogenes [9]) | MIC (Listeria monocytogenes [10]) | MFC (Trichoderma viride) | MIC (Trichoderma viride) | MBC (Salmonella typhimurium [11]) | MIC (Proteus mirabilis [12]) | other results |
| --- | --- | --- | --- | --- | --- | --- | --- | --- | --- | --- | --- | --- | --- | --- | --- | --- | --- | --- | --- | --- | --- |
| COc1cc(Cc2nnc(Nc3ccccc3)s2)c(S(=O)(=O)N2CCCC2)cc1OC | 21.7 µM (≈ 9.99 µg/mL) | 10.9 µM (≈ 5.02 µg/mL) | 43.4 µM (≈ 20 µg/mL) | 43.4 µM (≈ 20 µg/mL) | 21.7 µM (≈ 9.99 µg/mL) | 10.9 µM (≈ 5.02 µg/mL) | 43.4 µM (≈ 20 µg/mL) | 21.7 µM (≈ 9.99 µg/mL) | 21.7 µM (≈ 9.99 µg/mL) | 21.7 µM (≈ 9.99 µg/mL) | 43.4 µM (≈ 20 µg/mL) | 21.7 µM (≈ 9.99 µg/mL) | 43.4 µM (≈ 20 µg/mL) | 21.7 µM (≈ 9.99 µg/mL) | 43.4 µM (≈ 20 µg/mL) | 21.7 µM (≈ 9.99 µg/mL) | 21.7 µM (≈ 9.99 µg/mL) | 10.9 µM (≈ 5.02 µg/mL) | 21.7 µM (≈ 9.99 µg/mL) | 21.7 µM (≈ 9.99 µg/mL) | MIC (Escherichia coli [13]): 21.7 µM (≈ 9.99 µg/mL); MFC (Penicillium ochrochloron): 43.4 µM (≈ 20 µg/mL); MIC (Penicillium ochrochloron): 21.7 µM (≈ 9.99 µg/mL); MFC (Aspergillus flavus): 43.4 µM (≈ 20 µg/mL); MIC (Aspergillus flavus): 21.7 µM (≈ 9.99 µg/mL); MIC (Micrococcus flavus [14]): 10.9 µM (≈ 5.02 µg/mL); MFC (Aspergillus versicolor): 43.4 µM (≈ 20 µg/mL); MIC (Aspergillus versicolor): 21.7 µM (≈ 9.99 µg/mL); MBC (Pseudomonas aeruginosa [15]): 43.4 µM (≈ 20 µg/mL); MFC (Fulvia fulva): 21.7 µM (≈ 9.99 µg/mL); MIC (Fulvia fulva): 10.9 µM (≈ 5.02 µg/mL); MBC (Staphylococcus aureus [16]): 43.4 µM (≈ 20 µg/mL) |
| COc1cc(Cc2nnc(Nc3ccc(Cl)cc3)s2)c(S(=O)(=O)N2CCCC2)cc1OC | 40.4 µM (≈ 20 µg/mL) | 10.1 µM (≈ 5 µg/mL) | 40.4 µM (≈ 20 µg/mL) | 40.4 µM (≈ 20 µg/mL) | 20.2 µM (≈ 10 µg/mL) | 20.2 µM (≈ 10 µg/mL) | 40.4 µM (≈ 20 µg/mL) | 20.2 µM (≈ 10 µg/mL) | 40.4 µM (≈ 20 µg/mL) | 20.2 µM (≈ 10 µg/mL) | 40.4 µM (≈ 20 µg/mL) | 20.2 µM (≈ 10 µg/mL) | 20.2 µM (≈ 10 µg/mL) | 10.1 µM (≈ 5 µg/mL) | 40.4 µM (≈ 20 µg/mL) | 40.4 µM (≈ 20 µg/mL) | 20.2 µM (≈ 10 µg/mL) | 10.1 µM (≈ 5 µg/mL) | 20.2 µM (≈ 10 µg/mL) | 20.2 µM (≈ 10 µg/mL) | MIC (Escherichia coli [13]): 15.2 µM (≈ 7.52 µg/mL); MFC (Penicillium ochrochloron): 40.4 µM (≈ 20 µg/mL); MIC (Penicillium ochrochloron): 20.2 µM (≈ 10 µg/mL); MFC (Aspergillus flavus): 40.4 µM (≈ 20 µg/mL); MIC (Aspergillus flavus): 20.2 µM (≈ 10 µg/mL); MIC (Micrococcus flavus [14]): 20.2 µM (≈ 10 µg/mL); MFC (Aspergillus versicolor): 40.4 µM (≈ 20 µg/mL); MIC (Aspergillus versicolor): 20.2 µM (≈ 10 µg/mL); MBC (Pseudomonas aeruginosa [15]): 40.4 µM (≈ 20 µg/mL); MFC (Fulvia fulva): 20.2 µM (≈ 10 µg/mL); MIC (Fulvia fulva): 10.1 µM (≈ 5 µg/mL); MBC (Staphylococcus aureus [16]): 40.4 µM (≈ 20 µg/mL) |
| COc1cc(Cc2nnc(Nc3ccc([N+](=O)[O-])cc3)s2)c(S(=O)(=O)N2CCCC2)cc1OC | 39.6 µM (≈ 20 µg/mL) | 39.6 µM (≈ 20 µg/mL) | 39.6 µM (≈ 20 µg/mL) | 39.6 µM (≈ 20 µg/mL) | 19.8 µM (≈ 10 µg/mL) | 19.8 µM (≈ 10 µg/mL) | 19.8 µM (≈ 10 µg/mL) | 9.9 µM (≈ 5.01 µg/mL) | 39.6 µM (≈ 20 µg/mL) | 19.8 µM (≈ 10 µg/mL) | 79.2 µM (≈ 40 µg/mL) | 19.8 µM (≈ 10 µg/mL) | 19.8 µM (≈ 10 µg/mL) | 9.9 µM (≈ 5.01 µg/mL) | 39.6 µM (≈ 20 µg/mL) | 19.8 µM (≈ 10 µg/mL) | 19.8 µM (≈ 10 µg/mL) | 9.9 µM (≈ 5.01 µg/mL) | 79.2 µM (≈ 40 µg/mL) | 39.6 µM (≈ 20 µg/mL) | MIC (Escherichia coli [13]): 19.8 µM (≈ 10 µg/mL); MFC (Penicillium ochrochloron): 39.6 µM (≈ 20 µg/mL); MIC (Penicillium ochrochloron): 19.8 µM (≈ 10 µg/mL); MFC (Aspergillus flavus): 39.6 µM (≈ 20 µg/mL); MIC (Aspergillus flavus): 19.8 µM (≈ 10 µg/mL); MIC (Micrococcus flavus [14]): 19.8 µM (≈ 10 µg/mL); MFC (Aspergillus versicolor): 39.6 µM (≈ 20 µg/mL); MIC (Aspergillus versicolor): 19.8 µM (≈ 10 µg/mL); MBC (Pseudomonas aeruginosa [15]): 39.6 µM (≈ 20 µg/mL); MFC (Fulvia fulva): 19.8 µM (≈ 10 µg/mL); MIC (Fulvia fulva): 9.9 µM (≈ 5.01 µg/mL); MBC (Staphylococcus aureus [16]): 39.6 µM (≈ 20 µg/mL) |
